Measurements taken from PubChem BioAssay.
Calls of active or inactive are those of the source.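 How the source made its calls, unless noted: active means viability at or below 10% of carrier control in both of two separate runs; inconclusive means viability at or below 10% in only one of the two runs; inactive means the rest.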

Key:
[1] = Her2 expression decrease, cell viability multiplex – SKBR3 breast tumor cells, AlphaScreen, ATP viability, primary screen (AID 461;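 active means Her2 level under about 52% in both replicate screens, with viability over 70% of control, limit read from the data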;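 on Her2 level: lower value means less Her2 protein in the cells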;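 on viability: percent of carrier control wells set as 100% viability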); settings: SKBR3 Her2 protein level, 18-24 h, measured here: SKBR3 viability, ATP luminescence, at 10 µM
[2] = target: Receptor tyrosine-protein kinase erbB-2 (Homo sapiens) (UniProt P04626); experiment: as above; settings: 18-24 h, at 10 µM, stronger effect = lower value
Sequence of Receptor tyrosine-protein kinase erbB-2 (Homo sapiens) (P04626 whole entry, looked up): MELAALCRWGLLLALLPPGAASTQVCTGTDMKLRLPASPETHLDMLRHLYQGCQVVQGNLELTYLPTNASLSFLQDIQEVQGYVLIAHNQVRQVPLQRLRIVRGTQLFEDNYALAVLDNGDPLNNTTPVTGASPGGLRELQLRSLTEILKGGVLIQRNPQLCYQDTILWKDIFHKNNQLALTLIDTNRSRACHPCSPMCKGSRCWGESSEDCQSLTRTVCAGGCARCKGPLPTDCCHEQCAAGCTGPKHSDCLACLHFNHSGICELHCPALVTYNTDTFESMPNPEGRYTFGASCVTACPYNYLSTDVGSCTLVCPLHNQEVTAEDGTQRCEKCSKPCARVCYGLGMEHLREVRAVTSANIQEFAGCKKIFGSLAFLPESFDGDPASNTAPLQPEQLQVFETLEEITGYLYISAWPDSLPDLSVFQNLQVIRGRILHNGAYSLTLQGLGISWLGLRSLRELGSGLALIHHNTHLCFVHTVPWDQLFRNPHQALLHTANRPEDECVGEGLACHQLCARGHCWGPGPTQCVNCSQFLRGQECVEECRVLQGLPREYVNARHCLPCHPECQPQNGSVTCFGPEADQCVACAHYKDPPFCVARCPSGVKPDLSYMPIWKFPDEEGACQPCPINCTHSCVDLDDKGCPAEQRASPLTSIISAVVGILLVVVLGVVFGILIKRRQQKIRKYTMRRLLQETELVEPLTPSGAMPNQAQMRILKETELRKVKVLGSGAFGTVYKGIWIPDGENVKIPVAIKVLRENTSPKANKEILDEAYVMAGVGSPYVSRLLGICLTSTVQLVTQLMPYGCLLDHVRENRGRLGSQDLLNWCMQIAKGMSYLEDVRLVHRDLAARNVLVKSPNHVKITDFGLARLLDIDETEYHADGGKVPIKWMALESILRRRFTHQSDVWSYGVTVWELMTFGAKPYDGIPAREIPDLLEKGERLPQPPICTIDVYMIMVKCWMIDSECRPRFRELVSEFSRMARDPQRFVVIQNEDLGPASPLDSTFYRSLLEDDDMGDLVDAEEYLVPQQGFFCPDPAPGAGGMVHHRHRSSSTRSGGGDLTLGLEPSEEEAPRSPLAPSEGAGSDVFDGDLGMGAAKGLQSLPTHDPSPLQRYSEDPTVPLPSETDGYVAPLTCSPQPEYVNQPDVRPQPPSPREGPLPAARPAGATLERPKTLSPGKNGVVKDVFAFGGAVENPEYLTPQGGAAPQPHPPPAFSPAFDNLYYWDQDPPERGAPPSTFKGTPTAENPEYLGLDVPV

[3] = reduced viability of SK-BR-3 breast cancer cells – cell-based, 24 h, human, pilot screen (AID 572); settings: SK-BR-3 viability, CellTiter-Glo luminescence, at 10 µM, stronger effect = lower value;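 further: compound exposure lasted between 18 and 24 h rather than exactly 24 h; 100% = carrier-treated control wells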
[4] = HUVEC growth inhibition – cell-based, human, primary screen (AID 575;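 active means viability at or below 30% in both replicate assays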;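 further: 100% = median of untreated cell wells with 0.1% DMSO on each plate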); settings: HUVEC proliferation, CellTiter-Glo luminescence, 72 h; at 10 µM; stronger effect = lower value
How it was run: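 Test system: HUVEC primary cells. Quantity: 1250 endothelial cells in each well. Dosing: single-point 10 µM, DMSO 0.1% final. Incubation: 72 h treatment at 37 °C. Measured by: CTG luminescence. Control set: DMSO cell controls and MePR drug controls. Plate: collagen-coated 384-well format.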

[5] = H69AR cell proliferation blockers – human, duplicate replicates, primary screen (AID 580;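 active means viability at or under a set limit in both replicates, limit being median viability minus 3 SD, cut at about 48% in these data, passing the limit was not always enough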;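 further: 100% = mean luminescence of untreated wells and 0% = no signal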); settings: H69AR lung tumor cells viability, ATP luminescence, 72 h; at 10 µM; stronger effect = lower value
[6] = MRP1 drug-resistance reversers in H69AR cells – cell-based, doxorubicin co-treatment, pilot screen (AID 601;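 active means viability loss from added drug above about 55%, and viability with drug at most 40%, in both replicates, limit read from the data, passing the limit was not always enough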); settings: CellTiter-Glo, 72 h, at 10 µM; for differential viability (reversal): stronger effect = higher value
[7] = yeast transport mutant growth inhibition pilot in 384-well plates, post-Golgi transport modulator project (AID 636; in the data active means inhibition above about 31%); settings: absorbance 615 nm, about 18 h, stronger effect = higher value
[8] = growth suppression of yeast trafficking mutant, preliminary HTS, modulators of trafficking downstream of Golgi apparatus project, 1536-format plate, OD 615 nm (AID 637; in the data active means inhibition above about 30%); settings: yeast transport mutant growth, absorbance 615 nm, 18 h; stronger effect = higher value
[9] = H69AR cells + 2 uM doxorubicin, measured here: viability with 2 uM doxorubicin, stronger effect = lower value
[10] = H69AR cells, compound alone cytotoxicity

Structure (SMILES) | viability [1] [%] | Her2 level [2] | viability [3] | viability [4] | viability [5] | differential viability (reversal) ([6]; H69AR cells + 2 uM doxorubicin) | viability [6, 9] [%] | viability [6, 10] [%] | inhibition [7] | inhibition [8]
O=C(Cc1c(F)cccc1Cl)Nc1ccncc1 | 92 | 91.5% (inactive) | 92% (inactive) | 97.5% (inactive) | 86.4% (inactive) | -5.46% (inactive) | 91.9 | 86.4 | -5.2% (inactive) | -0.48% (inactive)
CCCc1nnc2n1N=C(c1ccc(OC)c(OC)c1)CS2 | 85 | 80% (inactive) | 85% (inactive) | 68.7% (inactive) | 69.9% (inactive) | 3.1% (inactive) | 66.8 | 69.9 | -5.33% (inactive) | 2.62% (inactive)
CCOc1ccccc1N1CCN(c2nc(N)c(C#N)c(CC#N)c2C#N)CC1 | 108 | 74.5% (inactive) | 108% (inactive) | 70.7% (inactive) | 61.7% (inactive) | -22.8% (inactive) | 84.5 | 61.7 | -4.34% (inactive) | 5.64% (inactive)
CN(C(=O)c1ccccn1)c1nnc(-c2ccncc2)s1 | 118 | 92.5% (inactive) | 118% (inactive) | 101% (inactive) | 108% (inactive) | 15.6% (inactive) | 92.8 | 108 | -3.65% (inactive) | -5% (inactive)
O=C(NC1=NCCS1)NC12CC3CC(CC(C3)C1)C2 | 111 | 106% (inactive) | 111% (inactive) | 98.4% (inactive) | 93% (inactive) | 4.27% (inactive) | 88.7 | 93 | -4.53% (inactive) | 5.08% (inactive)
COc1ccc2c(c1)C(=NO)c1cc(OC)ccc1-2 | 120 | 61.5% (inactive) | 120% (inactive) | 58.5% (inactive) | 83.8% (inactive) | -6.16% (inactive) | 90 | 83.8 | -8.24% (inactive) | 2% (inactive)
O=C(CNS(=O)(=O)c1ccc(Br)s1)N1CCN(c2ncccn2)CC1 | 98.5 | 116% (inactive) | 98.5% (inactive) | 122% (inactive) | 94.6% (inactive) | -4.04% (inactive) | 98.7 | 94.6 | -4.87% (inactive) | -1.31% (inactive)
O=C(CN(c1ccc(F)cc1)S(=O)(=O)c1ccc2c(c1)OCCO2)Nc1ccc2c(c1)OCO2 | 83 | 89.5% (inactive) | 83% (inactive) | 91.3% (inactive) | 99.8% (inactive) | 4.63% (inactive) | 95.2 | 99.8 | 0.8% (inactive) | 4.03% (inactive)
O=C(O)Cn1cc(C(=O)c2ccco2)c2ccccc21 | 95 | 100% (inactive) | 95% (inactive) | 105% (inactive) | 85.5% (inactive) | -4.73% (inactive) | 90.3 | 85.5 | -0.52% (inactive) | 3.61% (inactive)
CCCn1c(=O)c2ccccc2n2c(SCCOc3ccccc3F)nnc12 | 72 | 102% (inactive) | 72% (inactive) | 85.2% (inactive) | 88.8% (inactive) | 18.1% (inactive) | 70.7 | 88.8 | 2.08% (inactive) | -6.72% (inactive)
COc1ccc(-n2ncc3c(NCCCN4CCOCC4)ncnc32)cc1 | 102 | 102% (inactive) | 102% (inactive) | 103% (inactive) | 109% (inactive) | 4.54% (inactive) | 104 | 109 | -6.13% (inactive) | 7.87% (inactive)
Nn1c(SCC(=O)Nc2ccc3c(c2)OCO3)nnc1C1CC1 | 102 | 78.5% (inactive) | 102% (inactive) | 105% (inactive) | 94.2% (inactive) | 2% (inactive) | 92.2 | 94.2 | -5.41% (inactive) | 8.25% (inactive)
CCc1nnc(NC(=O)c2cc3c(s2)CCCCC3)s1 | 92.5 | 108% (inactive) | 92.5% (inactive) | 90.5% (inactive) | 76.1% (inactive) | -2.58% (inactive) | 78.7 | 76.1 | -1.17% (inactive) | -3.44% (inactive)
COC(=O)Nc1nc2c(C)cccc2s1 | 114 | 88% (inactive) | 114% (inactive) | 56.1% (inactive) | 85.4% (inactive) | 11.9% (inactive) | 73.5 | 85.4 | 1.18% (inactive) | 8.33% (inactive)
COc1cccc(Oc2ccc(N)cn2)c1 | 87 | 106% (inactive) | 87% (inactive) | 109% (inactive) | 88.1% (inactive) | 3.66% (inactive) | 84.4 | 88.1 | -2.37% (inactive) | -4.43% (inactive)
O=C(Nc1ccccc1N1CCN(c2ccc(F)cc2)CC1)c1ccccc1 | 95 | 96% (inactive) | 95% (inactive) | 78.5% (inactive) | 93.8% (inactive) | 9.15% (inactive) | 84.6 | 93.8 | -5.87% (inactive) | 4.13% (inactive)
O=C(Nc1cccc2ccccc12)N1CCOCC1 | 119 | 103% (inactive) | 119% (inactive) | 85.9% (inactive) | 90.5% (inactive) | -8.41% (inactive) | 98.9 | 90.5 | -2.95% (inactive) | 11.3% (inactive)
CC(C)OC(=O)CSc1nnc(-c2ccc(C(C)(C)C)cc2)n1N | 93 | 108% (inactive) | 93% (inactive) | 86.7% (inactive) | 88.4% (inactive) | 5.61% (inactive) | 82.8 | 88.4 | -2.6% (inactive) | -12.7% (inactive)
Cn1c(=O)n(C)c2cc(CNc3ccc(N4CCOCC4)c(C(=O)O)c3)ccc21 | 107 | 89.5% (inactive) | 107% (inactive) | 113% (inactive) | 89.6% (inactive) | -2.67% (inactive) | 92.2 | 89.6 | -3.33% (inactive) | 0.49% (inactive)
CCOC(=O)C1=C(C)NC(SC(C)=O)=NC1c1ccc(OC(C)=O)c(OC)c1 (stereo not given) | 106 | 95.5% (inactive) | 106% (inactive) | 82.9% (inactive) | 85.3% (inactive) | -9.22% (inactive) | 94.5 | 85.3 | -6.84% (inactive) | -6.36% (inactive)
Cc1cnn(Cc2ccccc2)c1N | 115 | 73.5% (inactive) | 115% (inactive) | 84.3% (inactive) | 88.7% (inactive) | 11.2% (inactive) | 77.6 | 88.7 | -6.08% (inactive) | 4.76% (inactive)
COc1cccc(N2CCN(C(=O)C3C4C=CC5(CN(Cc6ccccc6Cl)C(=O)C35)O4)CC2)c1 (stereo not given) | 83.5 | 97% (inactive) | 83.5% (inactive) | 78.6% (inactive) | 100% (inactive) | 9.13% (inactive) | 91.3 | 100 | -3.42% (inactive) | -6.17% (inactive)
N#Cc1nc(-c2ccco2)oc1N1CCN(c2cccc(Cl)c2)CC1 | 87 | 85.5% (inactive) | 87% (inactive) | 90.1% (inactive) | 90% (inactive) | -5.21% (inactive) | 95.2 | 90 | -4.13% (inactive) | 4.29% (inactive)
c1ccc(CN2C3=NCCCN3c3ccccc32)cc1 | 79 | 84% (inactive) | 79% (inactive) | 82.9% (inactive) | 91.2% (inactive) | 8.3% (inactive) | 83 | 91.2 | -1.43% (inactive) | -3.65% (inactive)
Cc1cc(N2CCN(c3ccccn3)CC2)n2nc(C)nc2n1 | 102 | 114% (inactive) | 102% (inactive) | 90.2% (inactive) | 87.4% (inactive) | -7.31% (inactive) | 94.7 | 87.4 | -4.23% (inactive) | -7% (inactive)
CCc1nc(C)c(-c2ccccc2)c(=O)[nH]1 | 102 | 120% (inactive) | 102% (inactive) | 81.8% (inactive) | 113% (inactive) | 25.6% (inactive) | 87.2 | 113 | -3.2% (inactive) | -8.39% (inactive)
CC(C)C(c1nnnn1CC1CCCO1)N1CCN(Cc2ccc3c(c2)OCO3)CC1 (stereo not given) | 102 | 82.5% (inactive) | 102% (inactive) | 113% (inactive) | 95.3% (inactive) | 4.93% (inactive) | 90.3 | 95.3 | -6.44% (inactive) | -3.97% (inactive)
COc1ccc(OC)c(NC(=O)CSc2nc3ccccc3c(=O)n2CCNC(C)=O)c1 | 118 | 108% (inactive) | 118% (inactive) | 95.4% (inactive) | 80.7% (inactive) | 64.1% (active) | 16.6 | 80.7 | -1.58% (inactive) | 0.32% (inactive)
